Screens: PubChem BioAssay, Johns Hopkins Ion Channel Center
KCNK9 inh: KCNK9 potassium channel inhibitors, primary screen, HEK293 cells, thallium flux; FluxOR thallium flux fluorescence; active compounds read low; B-score at 10 µM; 310,000 compounds, 1.2% hits;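 active = ratio B-score over 3 SD below the library mean, with starting fluorescence within 5 SD of its mean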;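 note: negative B-score means less thallium flux so channel inhibition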
hERG protect: hERG rescue from dofetilide block, primary screen, cell-based, CHO-hERG, FluxOR thallium flux, dofetilide IC70 | Voltage-gated inwardly rectifying potassium channel KCNH2 (Homo sapiens), Q12809 | dofetilide IC70 present | activation (rescue from dofetilide block), less the hit threshold, % at 10 µM | 310,000 compounds, 0.51% hits | AID 1511, 2009;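 active = activation above the mean of controls blocked by dofetilide plus 5 SD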;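 note: thallium influx through hERG after potassium depolarization seen as dye fluorescence rise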
KCNK3 block: human KCNK3 channel inhibitors, primary screen, CHO cells, FluxOR thallium flux, B-score; FluxOR fluorescence; active compounds read low; B-score at 10 µM; 340,000 compounds, 0.84% hits; AID 602410, 2012;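 active = B-score under library mean minus 4 SD, starting fluorescence ratio at most library mean plus 5 SD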;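 note: more negative B-score means stronger inhibition of thallium flux through KCNK3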
KCNQ1 pot: potentiators or activators of KCNQ1 channel, primary screen, cell-based, thallium flux, high-throughput | Potassium voltage-gated channel subfamily KQT member 1 (Homo sapiens), P51787 | CHO-K1 KCNQ1, thallium flux FluxOR fluorescence; active compounds read high | B-score at 10 µM | 310,000 compounds, 0.35% hits | AID 2648, 2010;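 active = fluorescence ratio B-score, a plate-corrected score, at least three library SD, with initial intensity B-score within 5 SD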
Target sequence (P51787 whole entry, looked up): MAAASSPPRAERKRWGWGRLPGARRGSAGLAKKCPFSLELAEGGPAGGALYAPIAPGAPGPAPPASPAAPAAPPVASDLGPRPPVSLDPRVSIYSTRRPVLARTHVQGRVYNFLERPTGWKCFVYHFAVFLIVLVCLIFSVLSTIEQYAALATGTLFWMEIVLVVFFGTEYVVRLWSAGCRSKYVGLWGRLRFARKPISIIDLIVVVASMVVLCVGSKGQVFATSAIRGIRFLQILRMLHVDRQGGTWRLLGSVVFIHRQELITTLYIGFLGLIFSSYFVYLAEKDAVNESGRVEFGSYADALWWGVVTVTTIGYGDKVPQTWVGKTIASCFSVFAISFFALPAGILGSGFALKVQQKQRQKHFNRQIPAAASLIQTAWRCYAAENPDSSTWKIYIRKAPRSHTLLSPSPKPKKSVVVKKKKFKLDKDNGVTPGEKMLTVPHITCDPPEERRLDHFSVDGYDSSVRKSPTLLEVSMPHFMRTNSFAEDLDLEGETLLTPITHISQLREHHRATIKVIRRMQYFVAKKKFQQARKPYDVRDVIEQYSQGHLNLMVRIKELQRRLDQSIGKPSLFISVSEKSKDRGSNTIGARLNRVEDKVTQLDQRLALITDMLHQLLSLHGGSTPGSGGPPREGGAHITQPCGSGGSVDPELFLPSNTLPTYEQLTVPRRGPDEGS
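Doses: Single concentration per compound, DMSO matched to controls | Test system: KCNQ1-transfected CHO-K1 cells | Timing: 90 min dye loading and 20 min compound exposure, both at room temperature | Measured by: Kinetic FluxOR thallium fluorescence, 10-s 1-Hz baseline, 110-s post-stimulus read | Medium: Assay buffer with matched DMSO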
KCNQ1 block: inhibitors of human KCNQ1 channel, primary screen, cell-based, thallium flux, high-throughput; B-score at 10 µM; CHO-K1 KCNQ1, FluxOR thallium flux fluorescence; active compounds read high; 310,000 compounds, 1.3% hits; Potassium voltage-gated channel subfamily KQT member 1 (Homo sapiens), P51787;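 active = compounds whose thallium flux B-score, printed positive for inhibition, exceeds three library SD while starting fluorescence stays within three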;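 note: channel opened by potassium depolarization with thallium stimulus after 20 min compound exposure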
KCNQ1 inh valid: KCNQ1 potassium channel inhibitors, confirmation, cell-based, Tl flux, duplicate; inhibition, % at 10 µM; KCNQ1 cell line, FluxOR thallium flux fluorescence; AID 588353, 2011; shares compounds with KCNQ1 block; 1,600 compounds, 93% hits;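 active = primary screen active, with duplicate mean exceeding buffer control mean plus 3 SD of buffer wells, cut at about 28% in these data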;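 note: 0% = buffer control ratio and 100% = XE991 inhibitor control ratio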
CHO Tl flux: thallium flux effects in parental CHO cells, counter-screen for KCNQ1 inhibitor project, cell-based, Tl flux; shares compounds with KCNQ1 block; parental CHO-K1, FluxOR thallium flux fluorescence ratio; active compounds read low; zero means no signal rise above baseline; fluorescence ratio (Tl flux) at 10 µM; 1,600 compounds, 21% hits; AID 588366, 2011;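 active = mean of duplicate thallium-flux fluorescence ratios in parental host cells more than 5 SD below the buffer control mean, cut at about 0.38 in these data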;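 note: ratio is peak minus minimum fluorescence divided by baseline fluorescence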
KCNQ1 ephys val: KCNQ1 channel inhibitors, confirmation, orthogonal assay, cell-based, automated electrophysiology. 490 compounds, 20% hits. AID 624120, 2012. KCNQ1-CHO cells, automated patch clamp current. shares compounds with KCNQ1 block. calls only at 10 µM;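 active = KCNQ1 current drop exceeding 3 SD of negative control wells, seen in both duplicate runs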;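 note: steady state current during a 2 s step from -80 to +40 mV; negative values mean current inhibition and positive values mean potentiation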
KCNQ2 inh: KCNQ2 channel inhibition, selectivity assay for KCNQ1 inhibitor project, cell-based. 1,600 compounds, 71% hits. shares compounds with KCNQ1 block. inhibition, % at 10 µM. KCNQ2 cells, FluxOR thallium flux fluorescence;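 active = mean percent inhibition of the KCNQ2 thallium signal more than 5 SD above the buffer-only control wells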;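 note: KCNQ2 expressed in CHO cells; 0% = buffer control wells and 100% = XE-991 inhibitor control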
KCNQ1 KCNE1 spec: KCNQ1/KCNE1 channel inhibition, selectivity assay for KCNQ1 inhibitor project, CHO-K1 cells, thallium flux, FluxOR; shares compounds with KCNQ1 block; 1,600 compounds, 77% hits; FluxOR thallium flux fluorescence; inhibition, % at 10 µM;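 active = mean percent inhibition of duplicate wells above the buffer-only control mean plus 3 SD of those controls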;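 note: 0% = buffer only wells and 100% = XE-991 inhibitor control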
KCNK9 inh conf: KCNK9 potassium channel inhibitors, confirmation, HEK293 cells, thallium flux, duplicate. 4,900 compounds, 43% hits. shares compounds with KCNK9 inh. inhibition, % at 10 µM. FluxOR thallium flux fluorescence. AID 492992, 2010;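 active = thallium signal inhibited by more than 5 SD of the compound-free buffer control wells, on both duplicate plates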;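 note: 0% = assay buffer control wells without compound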
Kir21 sel: mouse Kir2.1 channel inhibition, confirmation, selectivity assay for KCNK9 modulator project, cell-based, HEK293, thallium flux. shares compounds with KCNK9 inh. Kir2.1 cells, FluxOR thallium flux fluorescence. inhibition, % at 10 µM. 4,900 compounds, 4% hits. AID 492993, 2010;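 active = thallium signal drop more than 5 SD beyond the mean of the no-compound control wells, seen in both duplicate plates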;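 note: signal is fluorescence rise after thallium addition divided by baseline fluorescence; plate controls were assay buffer only for no effect and full block by chlorpromazine control for full effect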
HEK293 Tl ctr: thallium flux in non-induced HEK293 cells, confirmation, counter-screen for KCNK9 inhibitor project, cell-based, second counter screen, non-induced KCNK9-HEK293 | 4,900 compounds, 40% hits | shares compounds with KCNK9 inh | inhibition, % at 10 µM | AID 492997, 2010 | FluxOR thallium flux;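 active = thallium signal drop beyond 5 SD of the untreated control mean, on both duplicate plates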;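 note: plate controls were buffer only IC0 wells for no effect and SID17386958 at its maximal inhibitory level for full effect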
The depositor's hits bear a star; i = inactive; · = no result given; + = active, no number. A selection: hits, their analogues and other compounds. The true share with any hit is near 3.1%.

SMILES	KCNK9 inh	hERG protect	KCNK3 block	KCNQ1 pot	KCNQ1 block	KCNQ1 inh valid	CHO Tl flux	KCNQ1 ephys val	KCNQ2 inh	KCNQ1 KCNE1 spec	KCNK9 inh conf	Kir21 sel	HEK293 Tl ctr
Clc1ccc(-c2cc3ccccc3nc2N2CCOCC2)cc1	i	-14	i	i	11*	130*	0.47	·	98%*	182%*	i	i	28%*
CC1CN(S(=O)(=O)c2ccc(C(=O)Nc3nnc(-c4ccccn4)o3)cc2)CC(C)O1 (configuration not stated)	i	-8	i	i	i	·	·	·	·	·	·	·	·
Cc1cc(C)nc(NC(=NCCc2c[nH]c3ccccc23)NC(=O)Nc2ccccc2)n1	i	0	i	i	7*	134*	0.38*	·	87%*	199%*	i	i	i
OCCNCCOc1ccccc1F	i	-2	i	i	i	·	·	·	·	·	·	·	·
COc1ccc(S(=O)(=O)N2CCN(c3cccc(C)c3C)CC2)cc1	i	-9	i	i	9*	+	0.35*	·	i	i	i	i	i
CC(=O)c1ccc(N2C(=O)CC(N3CCN(S(=O)(=O)c4cc(C)ccc4C)CC3)C2=O)cc1 (configuration not stated)	·	·	i	·	·	·	·	·	·	·	·	·	·
COc1ccccc1CCNC(=O)c1cc(COc2cccc(C(F)(F)F)c2)on1	i	-2	i	i	7*	100*	0.45	i	88%*	98%*	i	i	i
O=C(COC(=O)C1CCN(c2ccc(C(F)(F)F)cn2)CC1)c1ccccc1	i	-7	i	i	i	·	·	·	·	·	i	i	i
O=C1c2cccc(OCc3ccc(F)cc3)c2CCN1Cc1ccc(F)cc1	-15*	-17	i	i	6*	126*	0.41	i	115%*	148%*	66%*	i	i
CCCCn1c(=O)[nH]c(=O)c2c1nc(CN1C(=O)c3ccccc3S1(=O)=O)n2CCC	i	-4	i	i	i	·	·	·	·	·	·	·	·
CN(C(=O)c1ccc(NC(=O)Cc2ccc(NC(=O)C3CCCN(C(=O)C4CC4)C3)cc2)cc1)C1CCCC1 (configuration not stated)	·	·	i	·	·	·	·	·	·	·	·	·	·
Clc1ccc(Oc2nc(N3CCOCC3)nc(N3CCOCC3)n2)c(C2CCCCC2)c1	i	-12	i	i	6*	98*	0.37*	·	105%*	91%*	i	i	i
CC(C)Oc1cccc(C(=O)C2CCCN(Cc3cccn3-c3ccccn3)C2)c1 (configuration not stated)	i	-19	i	i	8*	52*	0.47	·	76%*	i	i	i	i
Cc1cccc(N2CCN(C(=O)C(Cc3ccccc3)n3cccc3)CC2)c1C (configuration not stated)	-9.8*	-13	i	i	9*	140*	0.31*	·	126%*	+	49%*	i	36%*
Cc1ccccc1CN1CCN(S(=O)(=O)c2ccc(Cl)s2)CC1	i	-14	i	i	6*	90*	0.37*	·	122%*	118%*	i	i	29%*
CC1(C)Cc2c(C#N)c(N3CCN(C(=O)c4ccccc4)CC3)nc(Cc3ccccc3)c2CO1	i	-9	i	i	10*	106*	0.4	i	111%*	128%*	i	i	i
CCc1c(C#N)c(SCCC(=O)Nc2ccc(C)cc2)nc2c1C(=O)CC(C)(C)C2	i	-12	i	i	7*	93*	0.52	i	83%*	56%*	i	i	i
CCCOc1ccc(/C=N/NC(=O)CN2CCCCC2)cc1OCC	i	-6	i	i	i	·	·	·	·	·	·	·	·
Cc1cccc(Nc2nc(-c3ccc4c(c3)OCCO4)cs2)c1	i	-6	i	i	i	·	·	·	·	·	i	i	i
CN1C(=O)NC(=O)C1c1ccccc1 (configuration not stated)	·	·	i	·	·	·	·	·	·	·	·	·	·
COc1ccc(NC(=O)CN2CCN(C3c4ccccc4-c4ccccc43)CC2)c(OC)c1	-17*	-11	i	i	8*	60*	0.42	·	79%*	98%*	38%*	i	34%*
C/C(=N\NC(=O)CC1N=C(Cc2ccccc2)NNC1=O)c1ccncc1 (configuration not stated)	i	-6	i	i	i	·	·	·	·	·	·	·	·
COc1cc2ccccc2cc1C(=O)Nc1ccccc1N1CCCC1	-9*	-14	i	i	20*	99*	0.46	i	82%*	110%*	35%*	i	34%*
